Test results: ChEMBL document CHEMBL1221221, “Discovering chemical modifiers of oncogene-regulated hematopoietic differentiation” (Nat Chem Biol, 2009)
The source made the active and inactive calls. No cut-off for these calls is given here.

Key:
Danio rerio [1] = species: Danio rerio; assay: Inhibition of heat-induced AML1-ETO protein expression in heterozygous transgenic zebrafish embryo at 0.15 uM by Western blot analysis; format: functional, organism-based
How it was run: (§1)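 Heterozygous Tg(hsp:AML1-ETO) embryos, bred from homozygous transgenic × wild-type crosses, were heat-treated at 39−40 °C for 1 h to induce AE. Lysates were Western blotted with anti-AML1 antibody for AE and also probed for Hsp70, with Akt as the loading reference. Controls were DMSO vehicle, heat-treated wild-type embryos, and unheated transgenic embryos.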

Danio rerio [2] = species: Danio rerio; assay: Inhibition of Hsp70 expression in heterozygous transgenic zebrafish embryo at 0.15 uM by Western blot analysis; format: functional, organism-based; how it was run: as §1
Danio rerio [3] = species: Danio rerio; assay: Inhibition of COX2-mediated decrease in gata1 expression in heat-stimulated heterozygous transgenic zebrafish embryo assessed as restoration of gata1 level at 25 uM by in-situ hybridization analysis
How it was run: (§2)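 Heterozygous Tg(hsp:AML1-ETO) embryos from homozygous × wild-type crosses. Compound added in DMSO 1 h before heat treatment at 39−40 °C for 1 h at 16−18 hpf. Embryos fixed 90 min after heat treatment, then whole-mount in situ hybridization for gata1 in posterior blood islands. Scored as counts of embryos showing the phenotype. DMSO vehicle control; unheated transgenic embryos for comparison.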

Danio rerio [4] = species: Danio rerio; assay: Inhibition of COX2-mediated decrease in gata1 expression in heterozygous transgenic zebrafish embryo assessed as restoration of gata1 level at 25 uM by in-situ hybridization analysis; how it was run: as §2
Danio rerio [5] = species: Danio rerio; assay: Inhibition of COX2 in heat-stimulated heterozygous transgenic zebrafish embryo assessed as MPO-positive granulocytic cell accumulation at 25 uM by in situ hybridization analysis
How it was run: (§3)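 Heterozygous Tg(hsp:AML1-ETO) embryos given heat treatment at 39−40 °C for 1 h at 16−18 hpf. Compound added in DMSO right at the end of heat treatment, with or without PGE2 (20 μM). Embryos fixed at 36−40 hpf for mpo in situ hybridization of granulocytic cells. Scored as counts of embryos showing the phenotype; unheated transgenic embryos also tested.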

Danio rerio [6] = species: Danio rerio; assay: Inhibition of COX2 in heterozygous transgenic zebrafish embryo assessed as MPO-positive granulocytic cell accumulation at 25 uM by in situ hybridization analysis; how it was run: as §3
Danio rerio [7] = species: Danio rerio; assay: Inhibition of COX2 in heat-stimulated heterozygous transgenic zebrafish embryo assessed as MPO-positive granulocytic cell accumulation at 25 uM by in situ hybridization analysis in presence of PGE2; how it was run: as §3
Danio rerio [8] = species: Danio rerio; assay: Inhibition of heat-induced AML1-ETO protein expression in heterozygous transgenic zebrafish embryo by Western blot analysis; format: functional, organism-based; how it was run: as §1
Danio rerio [9] = species: Danio rerio; assay: Inhibition of Hsp70 expression in heterozygous transgenic zebrafish embryo at 0.5 uM by Western blot analysis; format: functional, organism-based
How it was run: (§4)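 Heterozygous Tg(hsp:AML1-ETO) embryos treated with compound or DMSO and heat-treated to induce transgene expression. Lysates examined by Western blot with anti-AML1 antibody for AML1-ETO, and also probed for Hsp70. Akt used as loading reference. Controls were heat-treated wild-type embryos and unheated transgenic embryos.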

Danio rerio [10] = species: Danio rerio; assay: Inhibition of heat-induced AML1-ETO protein expression in heterozygous transgenic zebrafish embryo at 0.5 uM by Western blot analysis; format: functional, organism-based; how it was run: as §4
Danio rerio [11] = species: Danio rerio; conditions: 40 uM
Danio rerio [12] = species: Danio rerio; conditions: 40 uM; remark: listed apart in the source
Danio rerio [13] = species: Danio rerio; conditions: 40 uM; remark: listed apart in the source
Danio rerio [14] = species: Danio rerio; conditions: 40 uM; remark: listed apart in the source
Danio rerio [15] = species: Danio rerio; assay: Inhibition of AML1-ETO protein translation in heterozygous transgenic zebrafish assessed as suppression of phenotype appearance; format: functional, organism-based
How it was run: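 Heterozygous Tg(hsp:AML1-ETO) embryos were dechorionated with pronase at 12−16 hpf and kept in E3 buffer, five per well. Compound was added at 20 μM final. One hour later, AE expression was induced by heat shock at 40 °C for 1 h, followed by 90 min at 28.5 °C. Embryos were then fixed and gata1 in situ hybridization was scored in the posterior blood islands.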

Danio rerio [16] = species: Danio rerio; assay: Effect on gata1 gene expression in wild type zebrafish embryo at 20 uM treated 14 hrs post fertilization by in-situ hybridization analysis; format: functional, organism-based
Danio rerio [17] = species: Danio rerio; assay: Effect on scl gene expression in wild type zebrafish embryo at 20 uM treated 14 hrs post fertilization by in-situ hybridization analysis; format: functional, organism-based
Danio rerio [18] = species: Danio rerio; assay: Effect on MPO gene expression in wild type zebrafish embryo at 20 uM treated 14 hrs post fertilization by in-situ hybridization analysis; format: functional, organism-based
Danio rerio [19] = species: Danio rerio; assay: Effect on l-plastin gene expression in wild type zebrafish embryo at 20 uM treated 14 hrs post fertilization by in-situ hybridization analysis; format: functional, organism-based
Danio rerio [20] = species: Danio rerio; assay: Induction of MPO-positive granulocytic cell accumulation in heat-stimulated heterozygous transgenic zebrafish embryo; format: functional, organism-based
Danio rerio [21] = species: Danio rerio; assay: Induction of AML1-ETO protein translation in 37 degC heat-stimulated heterozygous transgenic zebrafish assessed as phenotype appearance after 1 hr by in-situ hybridization analysis; format: functional, organism-based
Danio rerio [22] = species: Danio rerio; assay: Downregulation of gata1 gene expression in 39 to 40 degC heat-stimulated heterozygous transgenic zebrafish embryo after 1 hr by in-situ hybridization analysis; format: functional, organism-based
Danio rerio [23] = species: Danio rerio; assay: Upregulation of MPO gene expression in 39 to 40 degC heat-stimulated heterozygous transgenic zebrafish embryo after 1 hr by in-situ hybridization analysis; format: functional, organism-based
Danio rerio [24] = species: Danio rerio; assay: Induction of AML1-ETO protein translation in 39 to 40 degC heat-stimulated heterozygous transgenic zebrafish assessed as phenotype appearance after 1 hr by in-situ hybridization analysis; format: functional, organism-based
Danio rerio [25] = species: Danio rerio; assay: Inhibition of COX2-mediated decrease in gata1 expression in heat-stimulated heterozygous transgenic zebrafish embryo assessed as restoration of gata1 level at 20 uM by in-situ hybridization analysis; how it was run: as §2
Danio rerio [26] = species: Danio rerio; assay: Inhibition of COX2-mediated decrease in gata1 expression in heterozygous transgenic zebrafish embryo assessed as restoration of gata1 level at 20 uM by in-situ hybridization analysis; how it was run: as §2
Danio rerio [27] = species: Danio rerio; assay: Inhibition of COX2 in heat-stimulated heterozygous transgenic zebrafish embryo assessed as MPO-positive granulocytic cell accumulation at 20 uM by in situ hybridization analysis; how it was run: as §3
Danio rerio [28] = species: Danio rerio; assay: Inhibition of COX2 in heterozygous transgenic zebrafish embryo assessed as MPO-positive granulocytic cell accumulation at 20 uM by in situ hybridization analysis; how it was run: as §3
Danio rerio [29] = species: Danio rerio; assay: Inhibition of COX2 in heat-stimulated heterozygous transgenic zebrafish embryo assessed as MPO-positive granulocytic cell accumulation at 20 uM by in situ hybridization analysis in presence of PGE2; how it was run: as §3
[30] = biological target: Glycogen synthase kinase 3 beta (Danio rerio) (UniProt Q9YH60); assay: Inhibition of GSK-3-beta-mediated activation of […] signaling in heat-stimulated heterozygous transgenic zebrafish embryo assessed as down-regulation of gata1 gene expression at 0.5 uM by in-situ hybridization analysis
Glycogen synthase kinase 3 beta (Danio rerio), sequence (Q9YH60 as listed by the source): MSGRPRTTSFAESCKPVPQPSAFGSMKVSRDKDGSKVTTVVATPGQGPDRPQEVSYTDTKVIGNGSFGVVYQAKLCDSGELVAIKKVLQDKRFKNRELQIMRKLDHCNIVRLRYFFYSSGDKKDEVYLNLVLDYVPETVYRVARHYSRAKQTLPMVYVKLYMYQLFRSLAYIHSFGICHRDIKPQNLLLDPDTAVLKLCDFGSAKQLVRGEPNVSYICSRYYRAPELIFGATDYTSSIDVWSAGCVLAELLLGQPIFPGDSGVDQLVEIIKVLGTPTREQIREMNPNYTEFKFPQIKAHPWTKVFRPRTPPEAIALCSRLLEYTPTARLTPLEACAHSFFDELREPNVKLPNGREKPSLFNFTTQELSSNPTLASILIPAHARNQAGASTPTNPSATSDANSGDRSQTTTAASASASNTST
How it was run: (§5)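 Heterozygous Tg(hsp:AML1-ETO) embryos exposed to the GSK-3β inhibitor from 14 hpf, after gastrulation, then given a mild heat treatment (37 °C, 1 h) or none. DMSO vehicle control. In situ hybridization for gata1 or mpo. Scored as numbers of embryos showing gata1 downregulation or mpo upregulation.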

[31] = biological target: Glycogen synthase kinase 3 beta (Danio rerio) (UniProt Q9YH60); assay: Inhibition of GSK-3-beta-mediated activation of […] signaling in heat-stimulated heterozygous transgenic zebrafish embryo assessed as upregulation of MPO gene expression at 0.5 uM by in-situ hybridization analysis; how it was run: as §5
[32] = biological target: Glycogen synthase kinase 3 beta (Danio rerio) (UniProt Q9YH60); assay: Inhibition of GSK-3-beta-mediated activation of […] signaling in heterozygous transgenic zebrafish embryo assessed as effect on gata1 gene expression at 0.5 uM by in-situ hybridization analysis; how it was run: as §5
[33] = biological target: Glycogen synthase kinase 3 beta (Danio rerio) (UniProt Q9YH60); assay: Inhibition of GSK-3-beta-mediated activation of […] signaling in heterozygous transgenic zebrafish embryo assessed as effect on MPO gene expression at 0.5 uM by in-situ hybridization analysis; how it was run: as §5
Danio rerio [34] = species: Danio rerio; assay: Effect on gross morphology of heterozygous transgenic zebrafish embryo at 0.5 uM; format: ADME, organism-based; conditions: in vivo

SMILES: C=C(C)[C@H]1Cc2c(ccc3c2O[C@@H]2COc4cc(OC)c(OC)cc4[C@@H]2C3=O)O1
- inhibition (Danio rerio [1]): Active
- inhibition (Danio rerio [2]): Active

SMILES: CS(=O)(=O)Nc1ccc([N+](=O)[O-])cc1OC1CCCCC1
- inhibition (Danio rerio [3]): Active
- inhibition (Danio rerio [4]): inactive
- inhibition (Danio rerio [5]): Active
- inhibition (Danio rerio [6]): inactive
- inhibition (Danio rerio [7]): inactive

SMILES: O=c1oc2ccccc2c(O)c1Cc1c(O)c2ccccc2oc1=O
- inhibition of AML1-ETO protein expression (active/not active) (Danio rerio [8]): inactive

SMILES: Oc1ccc(Cl)cc1Cc1cc(Cl)ccc1O
- inhibition of AML1-ETO protein expression (active/not active) (Danio rerio [8]): Active

SMILES: CS(=O)(=O)Nc1ccc([N+](=O)[O-])cc1Oc1ccccc1
- inhibition (Danio rerio [9]): inactive
- inhibition (Danio rerio [10]): inactive
- inhibition (Danio rerio [11]): inactive
- inhibition (Danio rerio [12]): Active
- inhibition (Danio rerio [13]): inactive
- inhibition (Danio rerio [14]): inactive

SMILES: C[C@@H]1C[C@@H]([C@H](O)CC2CC(=O)NC(=O)C2)C(=O)[C@@H](C)C1
- Imax (Danio rerio [15]): Active
- inhibition (Danio rerio [2]): Active

SMILES: CCCCC[C@H](O)/C=C/[C@H]1[C@H](O)CC(=O)[C@@H]1C/C=C\CCCC(=O)O
- Activity (Danio rerio [16]): inactive
- Activity (Danio rerio [17]): inactive
- Activity (Danio rerio [18]): inactive
- Activity (Danio rerio [19]): inactive
- Activity (Danio rerio [20]): Active
- inhibition (Danio rerio [21]): Active
- inhibition (Danio rerio [22]): inactive
- inhibition (Danio rerio [23]): inactive
- Activity (Danio rerio [24]): Active

SMILES: COc1ccc2c(c1)c(CC(=O)O)c(C)n2C(=O)c1ccc(Cl)cc1
- inhibition (Danio rerio [25]): Active
- inhibition (Danio rerio [26]): inactive
- inhibition (Danio rerio [27]): Active
- inhibition (Danio rerio [28]): inactive
- inhibition (Danio rerio [29]): inactive

SMILES: CC(/C=C/C(=O)NO)=C\[C@@H](C)C(=O)c1ccc(N(C)C)cc1
- inhibition (Danio rerio [9]): inactive
- inhibition (Danio rerio [10]): inactive

SMILES: COc1ccc2c(c1)O[C@@H]1COc3cc(OC)c(OC)cc3[C@@H]1C2=O
- inhibition of AML1-ETO protein expression (active/not active) (Danio rerio [8]): Active

SMILES: Oc1c(Cl)cc(Cl)cc1Sc1cc(Cl)cc(Cl)c1O
- inhibition of AML1-ETO protein expression (active/not active) (Danio rerio [8]): Active

SMILES: O=C1Nc2cc(Br)ccc2/C1=C1/Nc2ccccc2/C1=N\O [6BIO]
- inhibition [30]: Active
- inhibition [31]: Active
- inhibition [32]: Active
- inhibition [33]: Active
- Activity (Danio rerio [34]): Toxic
